The subject of test [1] is Mus musculus. The test is described as follows: Immunostimulatory activity in C57BL/6 mouse assessed as inhibition of 5'-CTATCTGACGTTCTCTGT-3'-induced IL12 production in serum at 5 mg/kg, sc administered 24 hrs prior to 5'-CTATCTGACGTTCTCTGT-3' challenge measured after 2 hrs by sandwich ELISA. The test is classed as functional. The conditions noted are these: C57BL/6, sc, route subcutaneous. In outline: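 C57BL/6 mice were pretreated sc in the right flank with 2, 5 or 10 mg/kg ODN. After 24 h, the TLR9 agonist ODN was given at 0.5 mg/kg sc in the left flank. Serum IL-12 was measured by ELISA 2 h later. Representative of two experiments.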

The subject of test [2] is Mus musculus. Nature of the test: Immunostimulatory activity in C57BL/6 mouse assessed as inhibition of 5'-CTATCTGACGTTCTCTGT-3'-induced IL12 production in serum at 10 mg/kg, sc administered 24 hrs prior to 5'-CTATCTGACGTTCTCTGT-3' challenge measured after 2 hrs by sandwich ELISA. The test is classed as functional. The conditions noted are these: C57BL/6, sc, route subcutaneous. In outline:
(§1)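 C57BL/6 mice received 10 mg/kg ODN sc in the right flank. The TLR9 agonist ODN was then given at 0.5 mg/kg sc in the left flank 24, 48 or 72 h later. Serum IL-12 was measured by ELISA 2 h after challenge. Naive serum served as reference. Representative of three experiments.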
(In general: ELISA stands for enzyme-linked immunosorbent assay.)

The subject of test [3] is Mus musculus. The test is described as follows: Immunostimulatory activity in C57BL/6 mouse assessed as inhibition of 0.25 mg/kg 5'-CTATCTGACGTTCTCTGT-3'-induced IL12 production in serum at 10 mg/kg, sc administered 24 hrs prior to 5'-CTATCTGACGTTCTCTGT-3' challenge measured after 2 hrs by sandwich ELISA. The test is classed as functional. In outline: (§2)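 C57BL/6 mice received 10 mg/kg ODN sc in the right flank. After 24 h, the CpG TLR9 agonist ODN was given sc in the left flank at 0.25, 0.5 or 1 mg/kg. Serum IL-12 was measured by ELISA 2 h after challenge. Naive mice served as reference. Representative of two experiments.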

Test [4] concerns Mus musculus. The test is described as follows: Immunostimulatory activity in C57BL/6 mouse assessed as inhibition of 0.5 mg/kg 5'-CTATCTGACGTTCTCTGT-3'-induced IL12 production in serum at 10 mg/kg, sc administered 24 hrs prior to 5'-CTATCTGACGTTCTCTGT-3' challenge measured after 2 hrs by sandwich ELISA. It counts as functional. In outline: as §2
The subject of test [5] is Mus musculus. Nature of the test: Immunostimulatory activity in C57BL/6 mouse assessed as inhibition of 5'-CTATCTGACGTTCTCTGT-3'-induced IL12 production in serum at 10 mg/kg, sc administered 72 hrs prior to 5'-CTATCTGACGTTCTCTGT-3' challenge measured after 2 hrs by sandwich ELISA. It counts as functional. The conditions noted are these: C57BL/6, sc, route subcutaneous. In outline: as §1

Test [6] relates to Mus musculus. The test is described as follows: Immunostimulatory activity in C57BL/6 mouse assessed as inhibition of 5'-CTATCTGACGTTCTCTGT-3'-induced IL10 production in serum at 5 mg/kg, sc administered 24 hrs prior to 5'-CTATCTGACGTTCTCTGT-3' challenge measured after 2 hrs by Luminex multiplex assay. The test is classed as functional. The conditions noted are these: C57BL/6, sc, route subcutaneous.

Test [7] relates to Mus musculus. Nature of the test: Immunostimulatory activity in C57BL/6 mouse assessed as inhibition of 5'-CTATCTGACGTTCTCTGT-3'-induced KC production in serum at 5 mg/kg, sc administered 24 hrs prior to 5'-CTATCTGACGTTCTCTGT-3' challenge measured after 2 hrs by Luminex multiplex assay. The test is classed as functional. The following applies: C57BL/6, sc, route subcutaneous.

For test [8], the system named is Mus musculus. The test is described as follows: Immunostimulatory activity in C57BL/6 mouse assessed as inhibition of 5'-CTATCTGACGTTCTCTGT-3'-induced MCP1 production in serum at 5 mg/kg, sc administered 24 hrs prior to 5'-CTATCTGACGTTCTCTGT-3' challenge measured after 2 hrs by Luminex multiplex assay. The test is classed as functional. The following applies: C57BL/6, sc, route subcutaneous.

Test [9] deals with Mus musculus. Nature of the test: Immunostimulatory activity in C57BL/6 mouse assessed as inhibition of TLR7 agonist-induced IL6 production in serum at 5 mg/kg, sc administered 24 hrs prior to TLR7 agonist challenge measured after 2 hrs by Luminex multiplex assay. The conditions noted are these: C57BL/6, sc, route subcutaneous. The test is classed as functional.
For test [10], the system named is Mus musculus. The test is described as follows: Immunostimulatory activity in C57BL/6 mouse assessed as inhibition of LPS-induced KC production in serum at 10 mg/kg, sc administered 24 hrs prior to LPS challenge measured after 2 hrs by Luminex multiplex assay.
The test system of test [11] is Mus musculus. The test is described as follows: Immunostimulatory activity in C57BL/6 mouse assessed as inhibition of LPS-induced IL6 production in serum at 10 mg/kg, sc administered 24 hrs prior to LPS challenge measured after 2 hrs by Luminex multiplex assay.
Test [12] relates to Mus musculus. Nature of the test: Immunostimulatory activity in C57BL/6 mouse assessed as inhibition of LPS-induced MIG production in serum at 10 mg/kg, sc administered 24 hrs prior to LPS challenge measured after 2 hrs by Luminex multiplex assay.
Test [13] has as its system Mus musculus. Nature of the test: Immunostimulatory activity in C57BL/6 mouse assessed as inhibition of LPS-induced MCP1 production in serum at 10 mg/kg, sc administered 24 hrs prior to LPS challenge measured after 2 hrs by Luminex multiplex assay.
Test [14] deals with Mus musculus. Nature of the test: Immunostimulatory activity in C57BL/6 mouse assessed as inhibition of LPS-induced TNFalpha production in serum at 10 mg/kg, sc administered 24 hrs prior to LPS challenge measured after 2 hrs by Luminex multiplex assay.
Test [15] has as its system Mus musculus. Nature of the test: Immunostimulatory activity in C57BL/6 mouse assessed as inhibition of TLR3 agonist-induced IL6 production in serum at 10 mg/kg, sc administered 24 hrs prior to TLR3 agonist challenge measured after 2 hrs by Luminex multiplex assay.
Test [16] has as its system Mus musculus. The test is described as follows: Immunostimulatory activity in C57BL/6 mouse assessed as inhibition of TLR3 agonist-induced MIG production in serum at 10 mg/kg, sc administered 24 hrs prior to TLR3 agonist challenge measured after 2 hrs by Luminex multiplex assay.
For test [17], the system named is Mus musculus. The test is described as follows: Immunostimulatory activity in C57BL/6 mouse assessed as inhibition of TLR3 agonist-induced IL10 production in serum at 10 mg/kg, sc administered 24 hrs prior to TLR3 agonist challenge measured after 2 hrs by Luminex multiplex assay.

The structures appear in SMILES notation. The source made the active and inactive calls. The rule behind the calls is not given here.

Regarding `COC1[C@H](n2cnc3c(=O)[nH]c(N)nc32)O[C@H](COP(=O)(S)O[C@H]2C[C@H](n3cc(C)c(N)nc3=O)O[C@@H]2COP(=O)(S)O[C@H]2C[C@H](n3cnc4c(N)ncnc43)O[C@@H]2COP(=O)(S)O[C@H]2C[C@H](n3cnc4c(=O)[nH]c(N)nc43)O[C@@H]2COP(=O)(S)O[C@H]2C[C@H](n3cc(C)c(=O)[nH]c3=O)O[C@@H]2COP(=O)(S)O[C@H]2C[C@H](n3ccc(N)nc3=O)O[C@@H]2COP(=O)(S)O[C@H]2C[C@H](n3cc(C)c(=O)[nH]c3=O)O[C@@H]2COP(=O)(S)O[C@H]2C[C@H](n3cnc4c(N)ncnc43)O[C@@H]2COP(=O)(S)O[C@H]2C[C@H](n3cc(C)c(=O)[nH]c3=O)O[C@@H]2COP(=O)(S)O[C@H]2C[C@H](n3ccc(N)nc3=O)O[C@@H]2CO)[C@H]1OP(=O)(S)OC[C@H]1O[C@@H](n2cc(C)c(=O)[nH]c2=O)C[C@@H]1OP(=O)(S)OC[C@H]1O[C@@H](n2cc(C)c(=O)[nH]c2=O)C[C@@H]1OP(=O)(S)OC[C@H]1O[C@@H](n2ccc(N)nc2=O)C[C@@H]1OP(=O)(S)OC[C@H]1O[C@@H](n2cc(C)c(=O)[nH]c2=O)C[C@@H]1OP(=O)(S)OC[C@H]1O[C@@H](n2ccc(N)nc2=O)C[C@@H]1OP(=O)(S)OC[C@H]1O[C@@H](n2cc(C)c(=O)[nH]c2=O)C[C@@H]1OP(=O)(S)OC[C@H]1O[C@@H](n2cnc3c(=O)[nH]c(N)nc32)C[C@@H]1OP(=O)(S)OC[C@H]1O[C@@H](n2cc(C)c(=O)[nH]c2=O)C[C@@H]1O` (some centres not stated), the inhibition in vivo at 5 mg/kg in the test with Mus musculus [1] is 66%; in the test on Mus musculus [6], 50%; with Mus musculus [7], 50%; with Mus musculus [8] it was 50%; in the test on Mus musculus [9] it was 50%. For the same molecule, the inhibition in vivo at 10 mg/kg in the test on Mus musculus [2] was 81%; in the test on Mus musculus [5], 35%. Also, the entries for the “inhibition (INH)” value in the test with Mus musculus [3] and in the test on Mus musculus [4] were 85% and 66%, respectively. The outcome in the test with Mus musculus [10], in the test on Mus musculus [11], with Mus musculus [12], in the test on Mus musculus [13], with Mus musculus [14] and in the test on Mus musculus [15] was inactive. Moreover, the result in the test with Mus musculus [16] and in the test with Mus musculus [17] was inactive.

One may read the inhibition in vivo as the drop in the measured response relative to a control, in per cent.

(Values after ChEMBL document CHEMBL1152452, “Modifications incorporated in CpG motifs of oligodeoxynucleotides lead to antagonist activity of toll-like receptors 7 and 9” (2009).)
